In the library only some 4.4% were active in any assay of this set; here they are far more common.
m5-HT2A agonist: mouse HTR2A agonism via beta-arrestin recruitment; P35363; CHO-K1 mHTR2A beta-arrestin complementation, luminescence; percent of 30 µM serotonin response; activation, % at 7.6 µM; 0.66% of 360,000 active; AID 624169;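 active = activation above a run cutoff, the mean activation of all tested compounds plus 3 SD, cut at about 14% in these data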;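 note: 0% = plate median of compound wells and 100% = 30 µM serotonin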
bovine MsrA act: bovine methionine sulfoxide reductase A activation; activation, % at 10.6 µM; purified bovine MsrA, absorbance read-out; 0.3% of 360,000 active; in the data active = activation above about 7.5%;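 note: 0% = vehicle and 100% = reference activator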
MsrA inhibitor: inhibitors of bovine MsrA; purified bovine MsrA, absorbance read-out; inhibition, % at 15.5 µM; 0.75% of 360,000 active; AID 651718; in the data active = inhibition above about 4.5%;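 note: 0% = vehicle wells with enzyme and 100% = reference inhibitor wells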
AHR act: activates the human aryl hydrocarbon receptor; P35869; AHR-responsive luciferase reporter cells, luminescence; activation, % at 5 µM; 2.5% of 320,000 active; in the data active = activation above about 47%;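 note: 0% = vehicle wells and 100% = reference agonist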
AI-2 QS mod: Vibrio harveyi AI-2 quorum sensing modulation; 0.4% of 300,000 active; Vibrio harveyi JMH597 AI-2 luminescence/OD600 ratio, 9 h; active compounds read low; strain lacks LuxN and CqsS sensors; 0 = neutral-control median; AID 2094; activity change, % at 7.5 µM; in the data active = activity change below about -75%, passing the limit was not always enough; inconclusive = no clear call, values can overlap the other calls;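 note: luminescence divided by OD600 gain over 9 h not by final OD600 alone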
Tb MetRS inh: Trypanosoma brucei MetRS inhibition. purified T. brucei MetRS, ATP depletion, Kinase-Glo luminescence. 0.4% of 360,000 active. inhibition, % at 11.9 µM;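 active = inhibition above a per-plate cutoff of the control wells' mean inhibition plus 3 SD, cut at about 5.5% in these data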;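 note: 0% = DMSO wells median and 100% = median of wells with control inhibitor compound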
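Assay system: T. brucei methionyl-tRNA synthetase, purified | Medium: HEPES buffer with MgCl2, KCl, DTT, spermine, BSA, pyrophosphatase | Compound: 11.9 µM single point | Incubation: 15 min enzyme-compound preincubation, 2 h reaction, 10 min detection, 25 °C | Measured by: Kinase-Glo luciferase luminescence reporting remaining unconsumed ATP | Measure: % inhibition normalized to control-well medians | Replication: Singlicate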
An asterisk follows results filed as active; ? = inconclusive; nt = not tested or not shown.

SMILES | m5-HT2A agonist | bovine MsrA act | MsrA inhibitor | AHR act | AI-2 QS mod | Tb MetRS inh
Cc1ccc(-c2nc3cc(C)ccc3o2)cc1 | 3 | -2 | 0 | 12 | 18 | 0
COc1ccc(CNC(=O)N2CCN(C(=O)c3ccccc3)CC2)cc1 | 8 | -9 | 0 | nt | nt | -1
CC1(C(=O)OCC(=O)Nc2ccc(C(N)=O)cc2)CC1(Cl)Cl (centres undefined) | 2 | -2 | -1 | 1 | 25 | 0
CCCc1c(C(=O)Nc2ccc(OC)cc2)cnn1-c1ccccc1 | -2 | 0 | -1 | 73* | 12 | 0
N/C(=N\O)c1ccc([N+](=O)[O-])s1 | 3 | 2 | 3 | 0 | 63 | 0
Nc1ccc(N=Nc2ccccc2)c2ccccc12 | 11 | -5 | -1 | 55* | 20 | -1
O=C(N/N=C/c1c[nH]c2ccccc12)c1cccc([N+](=O)[O-])c1 | -1 | -6 | 3 | 70* | 22 | 1
COc1ccc(OC)c(NC(=O)C2CC(=O)N(c3ccccc3)C2)c1 (centres undefined) | 5 | -3 | 0 | -2 | 15 | -1
Cc1sc2ncnc(N3CCN(C(=O)c4ccco4)CC3)c2c1C | 3 | -5 | 0 | 55* | 26 | -1
COc1ccc(-c2noc(-c3ccc4c(c3)OCO4)n2)cc1 | -2 | -3 | 0 | 2 | 2 | 0
CSc1nc(C)cc(SCC(=O)Nc2ccccc2)n1 | 8 | -1 | 0 | -6 | 39 | 0
CCn1c(SCC(=O)Nc2cccc(NC(C)=O)c2)nc2c([nH]c3ccccc32)c1=O | 5 | -6 | 1 | 57* | 34 | 0
COC(=O)c1ccccc1S(=O)(=O)NC(=O)[C@H]1O[C@@H](n2ccc(=O)[nH]c2=O)[C@H](O)[C@@H]1O | nt | nt | -1 | nt | nt | nt
Cc1cc(C(=O)N/N=C/c2cc(Br)ccc2OC(=O)c2ccc(Br)cc2)n[nH]1 | nt | nt | nt | 50* | 12 | nt
CNC(=O)c1cc2c(s1)-c1ccccc1CC2 | -10 | -4 | 3 | 75* | 24 | -1
Cc1csc(NC(=O)C2=NN(c3ccccc3)C(=O)CC2)n1 | -1 | -3 | 1 | 12 | 18 | 0
CCCCCCCCN1C(=O)[C@@H](CC(=O)N2CCSCC2)C[C@@]2(C(=O)OC)C1=C[C@H](C(C)(C)C)O[C@@H]2C | nt | nt | -1 | nt | nt | nt
COC(=S)Nc1cccc(C(F)(F)F)c1 | 4 | -9 | -1 | 1 | 13 | -1
COC(=O)C1=C(C)N(Cc2cccc(C(F)(F)F)c2)C(=NCc2cccc(C(F)(F)F)c2)NC1c1ccc(Cl)cc1 (centres undefined) | nt | nt | -3 | nt | nt | nt
CCN(CC(=O)Nc1ccc2c(c1)OCCO2)C(=O)C(C)Oc1ccc(Cl)cc1 (centres undefined) | 5 | 0 | 0 | 2 | 16 | 0
Cc1c(C(=O)Nc2ccc(Cl)cn2)oc2ccccc12 | 1 | -4 | 1 | 64* | 7 | 0
Cn1nc([N+](=O)[O-])c(C(C#N)c2nc3ccccc3n2C)c(Cl)c1=O (centres undefined) | -4 | -3 | 3 | 74* | 26 | 1
COc1ccccc1NC(=O)c1cc([N+](=O)[O-])ccc1NCCN1C(=O)CCC1=O | 9 | -3 | -1 | 51* | 32 | 3
COc1cc(C#Cc2c(-c3cncn3C)n(C)c3ccc(-c4ccc(OC)c(OC)c4)cc23)cc(OC)c1 | 6 | -6 | 2 | 68* | nt | 0
Fc1ccc(CSc2nc3ncc(Br)cc3[nH]2)cc1 | -4 | -1 | -1 | 23 | 14 | 3
Cc1ccc(Nc2c(-c3ccc(C)o3)nc3cnccn23)cc1 | -1 | -5 | 2 | 18 | 12 | 0
O=C(Nc1ccc2c(c1)OCO2)Nc1ccc(Cl)cc1Cl | -3 | 0 | -1 | 1 | 6 | -1
O=C(c1cccn2c(=O)c3cc(Br)ccc3nc12)N1CCN(c2ccccn2)CC1 | -2 | -2 | 4 | 74* | nt | 0

Screening results (PubChem BioAssay)
